≈ marks a conversion by molar mass, not a printed value. Calls of active or inactive are those of the source. The rule behind the calls is not given here.
Assays:
[1] = system: Mycobacterium tuberculosis; test: Antimycobacterial activity against Mycobacterium tuberculosis H37Rv by ten-fold serial dilution method; assay type: functional
Summary of the method: (§1)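 Agar dilution: ten-fold serial dilutions incorporated into Middlebrook 7H11 agar with OADC. Inoculum from fresh 7H11 slants, adjusted to 1 mg mL−1 wet weight in 0.05% Tween 80 saline, diluted 10−2 (approx. 10^7 cfu mL−1); 5 μL spotted per tube. 37 °C, read at 28 days. MIC = lowest concentration giving complete growth inhibition.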

[2] = Prodrug activation of compound assessed as sulphur dioxide formation at 100 uM after 30 mins in phosphate buffer at pH 7.4 by pararosaniline-based colorimetric assay in presence of cysteine; conditions: pH 7.4, 0.5 h
Summary of the method: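 Sulfite detection: 900 μL p-rosaniline dye plus 50 μL saturated HgCl2 plus 50 μL sample, kept in the dark 15 min until violet colour developed, then absorbance read.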

[3] = system: Mycobacterium tuberculosis; test: Antimycobacterial activity against Mycobacterium tuberculosis H37Rv assessed as growth inhibition at 100 ug/ml by ten-fold serial dilution method; assay type: functional, organism-based; summary of the method: as §1
[4] = system: Mycobacterium tuberculosis; test: Antimycobacterial activity against Mycobacterium tuberculosis H37Rv assessed as growth inhibition at 2 ug/ml by ten-fold serial dilution method in presence of cysteine; assay type: functional, organism-based
Summary of the method: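 Test material was a cysteine mixture in pH 7.4 buffer, taken about 2 h after mixing and tested at 2 μg mL−1. Run on 7H11-OADC agar against H37Rv: inoculum approx. 10^7 cfu mL−1, 5 μL spotted, 37 °C, read at 28 days for complete growth inhibition.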

[5] = Selectivity index, ratio of IC50 for HEK293 cells to MIC for Mycobacterium tuberculosis H37Rv; assay type: functional
HEK293 = test: Cytotoxicity against human HEK293 cells after 72 hrs by XTT assay; assay type: cell-based; conditions: HEK293, 72 h
[6] = Prodrug activation of compound assessed as sulphur dioxide formation at 100 uM after 4 hrs in phosphate buffer at pH 7.4 by pararosaniline-based colorimetric assay in presence of cysteine; conditions: pH 7.4, 4 h

Row | SMILES | MIC [1] | MIC99 [1] | Drug degradation [2] | growth inhibition (GI) [3] | growth inhibition (GI) [4] | Selectivity Index [5] | IC50 (HEK293) | Drug degradation [6]
1 | COC(=O)C1CCCN1S(=O)(=O)c1ccc([N+](=O)[O-])cc1[N+](=O)[O-] (stereo unspecified) | 35 µM (≈ 12.6 µg/mL) | 12.5 µg/mL (≈ 34.8 µM) | 83 µM | – | – | – | – | –
2 | O=[N+]([O-])c1ccc(Cl)c([N+](=O)[O-])c1 [DINITROCHLOROBENZENE] | 30.8 µM (≈ 6.24 µg/mL) | 6.25 µg/mL (≈ 30.9 µM) | 0 µM | – | – | – | – | –
3 | NNC(=O)c1ccncc1 [ISONIAZID] | 0.37 µM (≈ 0.0507 µg/mL) | 0.05 µg/mL (≈ 0.365 µM) | – | – | – | – | – | –
4 | O=S([O-])[O-].[Na+].[Na+] | – | – | – | inactive | – | – | – | –
5 | CNCc1ccccc1 [N-BENZYLMETHYLAMINE] | > 250 µM | > 100 µg/mL | – | inactive | – | – | – | –
6 | O=[N+]([O-])c1ccc(S(=O)(=O)N2CCOCC2)c([N+](=O)[O-])c1 | 19.6 µM (≈ 6.22 µg/mL) | 6.25 µg/mL (≈ 19.7 µM) | 96 µM | – | – | – | – | –
7 | O=[N+]([O-])c1ccc(S(=O)(=O)N2CCCCC2)c([N+](=O)[O-])c1 | 2.5 µM (≈ 0.788 µg/mL) | 0.78 µg/mL (≈ 2.47 µM) | 91 µM | – | – | – | – | –
8 | COC(=O)C(C)NS(=O)(=O)c1ccc([N+](=O)[O-])cc1[N+](=O)[O-] (stereo unspecified) | 18.7 µM (≈ 6.23 µg/mL) | 6.25 µg/mL (≈ 18.8 µM) | 93 µM | – | – | – | – | –
9 | O=[N+]([O-])c1ccc(S(=O)(=O)NCc2ccccc2)c([N+](=O)[O-])c1 | 0.15 µM (≈ 0.0506 µg/mL) | 0.05 µg/mL (≈ 0.148 µM) | 100 µM | – | inactive | 47 | 7 µM | –
10 | CN1CCN(S(=O)(=O)c2ccc([N+](=O)[O-])cc2[N+](=O)[O-])CC1 | 38 µM (≈ 12.6 µg/mL) | 12.5 µg/mL (≈ 37.8 µM) | 88 µM | – | – | – | – | –
11 | COc1ccc(NS(=O)(=O)c2ccc([N+](=O)[O-])cc2[N+](=O)[O-])cc1 | 4.4 µM (≈ 1.55 µg/mL) | 1.56 µg/mL (≈ 4.42 µM) | 79.5 µM | – | – | – | – | –
12 | CN(Cc1ccccc1)S(=O)(=O)c1ccc([N+](=O)[O-])cc1[N+](=O)[O-] | 1.1 µM (≈ 0.386 µg/mL) | 0.4 µg/mL (≈ 1.14 µM) | 100 µM | – | – | – | – | –
13 | O=[N+]([O-])c1ccccc1S(=O)(=O)NCc1ccccc1 | > 100 µM | > 50 µg/mL | 0 µM | – | – | – | – | Not Active
14 | NCc1ccccc1 [BENZYLAMINE] | > 250 µM | > 100 µg/mL | – | – | – | – | – | –
15 | O=[N+]([O-])c1ccc(S(=O)(=O)NCc2ccccc2)cc1 | > 100 µM | > 50 µg/mL | 0 µM | – | – | – | – | Not Active
16 | O=[N+]([O-])c1ccc(S(=O)(=O)Nc2cccc(F)c2)c([N+](=O)[O-])c1 | 73 µM (≈ 24.9 µg/mL) | 25 µg/mL (≈ 73.3 µM) | 24 µM | – | – | – | – | –
17 | O=[N+]([O-])c1ccc(S(=O)(=O)Nc2ccccc2)c([N+](=O)[O-])c1 | 9.7 µM (≈ 3.14 µg/mL) | 3.13 µg/mL (≈ 9.68 µM) | 55 µM | – | – | – | – | –
18 | CCCN(Cc1ccccc1)S(=O)(=O)c1ccc([N+](=O)[O-])cc1[N+](=O)[O-] | 8.25 µM (≈ 3.13 µg/mL) | 3.13 µg/mL (≈ 8.25 µM) | 88 µM | – | – | – | – | –
19 | CS(=O)(=O)NCc1ccccc1 | > 100 µM | > 50 µg/mL | 0 µM | – | – | – | – | Not Active
20 | O=[N+]([O-])c1ccc(NCc2ccccc2)c([N+](=O)[O-])c1 | > 250 µM | > 100 µg/mL | 0 µM | – | – | – | – | –
21 | O=S(=O)(NCc1ccccc1)c1ccccc1 | > 100 µM | > 50 µg/mL | 0 µM | – | – | – | – | Not Active

Reference: ChEMBL document CHEMBL1944585, “Design, synthesis, and evaluation of thiol-activated sources of sulfur dioxide (SO₂) as antimycobacterial agents” (J Med Chem, 2012)
